From ChEMBL document CHEMBL1155759, “New spirostanol steroids and steroidal saponins from roots and rhizomes of Dracaena angustifolia and their antiproliferative activity” (J Nat Prod, 2001) come the findings set out here.

Structures can show the parent of a compound that is named as a salt.

Type in all cases: functional, cell-based
Experiment [1] can be described thus: Antiproliferative activity against mouse Colon 26-L5 cells assessed as cell viability after 72 hrs by MTT assay. For orientation: Formazan colour is commonly taken as a measure of viable cells.
Experiment [2] in a line: Antiproliferative activity against mouse B16-BL6 cells assessed as cell viability after 72 hrs by MTT assay. To be noted: B16-BL6, 72 h. An outline of the steps: (§1)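 MTT viability assay. HT-1080 and B-16 BL6 were kept in Eagle's MEM, colon 26-L5 in RPMI, all with 10% FCS, 0.1% NaHCO3 and 2 mM glutamine. 2500 cells/well were attached for 24 h at 37 °C, 5% CO2, then exposed 72 h to graded concentrations (DMSO stock, final DMSO <0.1%). MTT was added for 2 h, formazan read at 540 nm, and IC50 taken from means of four wells.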

The test system of the next experiment is HT-1080. The experiment can be described thus: Antiproliferative activity against human HT1080 cells assessed as cell viability after 72 hrs by MTT assay. The settings on record: HT-1080, 72 h. An outline of the steps:
as §1

Turning to `C=C1CC[C@@]2(OC1)O[C@H]1C[C@H]3[C@@H]4CC=C5C[C@@H](O)C[C@@H](O[C@@H]6OC[C@H](O)[C@H](O)[C@H]6O[C@@H]6O[C@@H](C)[C@H](O)[C@@H](O)[C@H]6O)[C@]5(C)[C@H]4CC[C@]3(C)[C@H]1[C@@H]2C`, the IC50 (in general, the midpoint of a concentration-inhibition curve) is 95.3 µM in experiment [1], 41.2 µM in experiment [2] and 42.1 µM in the experiment with HT-1080.

On to `C=C1CC[C@@]2(OC1)O[C@H]1C[C@H]3[C@@H]4CC=C5C[C@@H](O)C[C@@H](O[C@@H]6OC[C@H](O)[C@H](O)[C@H]6O)[C@]5(C)[C@H]4CC[C@]3(C)[C@H]1[C@@H]2C`, for which the IC50 in experiment [1] was 77.2 µM; in experiment [2], 47.9 µM; with HT-1080 it was 40 µM.

Take `C=C(CCC1=C(C)[C@H]2[C@H](C[C@H]3[C@@H]4CC=C5C[C@@H](O)C[C@@H](O[C@@H]6OC[C@H](O)[C@H](O)[C@H]6O[C@@H]6O[C@@H](C)[C@H](O)[C@@H](O)[C@H]6O)[C@]5(C)[C@H]4CC[C@@]32C)O1)CO[C@@H]1O[C@H](CO)[C@@H](O)[C@H](O)[C@H]1O`: the 50% inhibitory concentration (IC50) (in experiment [1]; in experiment [2]; in the experiment on HT-1080) was more than 100 µM throughout.

Take `C=C1CO[C@@]2(O[C@H]3C[C@H]4[C@@H]5CC=C6C[C@@H](O)C[C@@H](O[C@@H]7OC[C@H](O)[C@H](O)[C@H]7O[C@@H]7O[C@@H](C)[C@H](OC(C)=O)[C@@H](OC(C)=O)[C@H]7OC(C)=O)[C@]6(C)[C@H]5CC[C@]4(C)[C@H]3[C@@H]2C)[C@@H](O)[C@H]1O[C@@H]1O[C@H](C)[C@H](O)[C@H](O)[C@H]1O`: the results for the 50% inhibitory concentration (IC50) (in experiment [1]; in experiment [2]; in the experiment on HT-1080) were 30.2 µM, 20.9 µM and 3.8 µM, respectively.

In the case of `C=C1CO[C@@]2(O[C@H]3C[C@H]4[C@@H]5CC=C6C[C@@H](O)C[C@@H](O[C@@H]7OC[C@H](O)[C@H](O)[C@H]7O[C@@H]7O[C@@H](C)[C@H](O)[C@@H](O)[C@H]7O)[C@]6(C)[C@H]5CC[C@]4(C)[C@H]3[C@@H]2C)[C@@H](O)[C@H]1O`, the concentration for half-maximal inhibition (IC50) in experiment [1] was determined as 5.3 µM; in experiment [2] it was 4.2 µM; with HT-1080, 56.5 µM.

As for `C=C1CO[C@@]2(O[C@H]3C[C@H]4[C@@H]5CC=C6C[C@@H](O)C[C@@H](O[C@@H]7OC[C@H](O)[C@H](O[C@@H]8OC[C@@H](O)[C@H](O)[C@H]8O)[C@H]7O[C@@H]7O[C@@H](C)[C@H](OC(C)=O)[C@@H](OC(C)=O)[C@H]7OC(C)=O)[C@]6(C)[C@H]5CC[C@]4(C)[C@H]3[C@@H]2C)[C@@H](O)[C@H]1O[C@@H]1O[C@H](C)[C@H](O)[C@H](O)[C@H]1O`, the results for the IC50 (in experiment [1]; in experiment [2]; with HT-1080) were 22.1 µM, 11.9 µM and 0.6 µM, respectively.

For `C=C1CO[C@@]2(O[C@H]3C[C@H]4[C@@H]5CC=C6C[C@@H](O)C[C@@H](O[C@@H]7OC[C@H](O)[C@H](O[C@@H]8OC[C@@H](O)[C@H](O)[C@H]8O)[C@H]7O[C@@H]7O[C@@H](C)[C@H](OC(C)=O)[C@@H](OC(C)=O)[C@H]7OC(C)=O)[C@]6(C)[C@H]5CC[C@]4(C)[C@H]3[C@@H]2C)[C@@H](O)[C@H]1O`, the IC50 in experiment [1] turned out to be 76.6 µM; in experiment [2], 28.4 µM; with HT-1080, 11.1 µM.

Take `CC1CC[C@@]2(OC1)O[C@H]1C[C@@]3(O)[C@@H]4CC=C5C[C@@H](O)C[C@@H](O)[C@]5(C)[C@H]4CC[C@]3(C)[C@@]1(O)[C@@H]2C` (mixture of isomers) [(25R,S)-NAMOGENIN A]: the half-maximal inhibitory concentration (IC50) (in experiment [1]; in experiment [2]; in the experiment on HT-1080) was more than 100 µM throughout.

Take `CC1CC[C@@]2(OC1)O[C@H]1C[C@@]3(O)[C@@H]4CC=C5C[C@@H](O)C[C@@H](O)[C@]5(C)[C@H]4CC[C@]3(C)[C@H]1[C@@H]2C` (single isomer, unassigned) [NAMOGENIN B]: the IC50 (in experiment [1]; in experiment [2]; with HT-1080) was more than 100 µM in each case.

`COc1cccc2c1C(=O)c1c(O)c3c(c(O)c1C2=O)C[C@@](O)(C(=O)CO)C[C@@H]3O[C@H]1C[C@H](N)[C@H](O)[C@H](C)O1` [DOXORUBICIN HYDROCHLORIDE]: the IC50 (in experiment [2]; in the experiment on HT-1080) was 0.2 µM in each case.

For the compound `O=c1[nH]cc(F)c(=O)[nH]1` [FLUOROURACIL], the results for the IC50 (in experiment [1]; in experiment [2]; in the experiment on HT-1080) were 0.5 µM, 0.6 µM and 1.5 µM, respectively.

Turning to `C=C1CC[C@@]2(OC1)O[C@H]1C[C@@]3(O)[C@@H]4CC=C5C[C@@H](O)C[C@@H](O)[C@]5(C)[C@H]4CC[C@]3(C)[C@@]1(O)[C@@H]2C` [NAMOGENIN C], the 50% inhibitory concentration (IC50) (in experiment [1]; in experiment [2]; in the experiment with HT-1080) was more than 100 µM throughout.

On to `C=C1CO[C@@]2(O[C@H]3C[C@H]4[C@@H]5CC=C6C[C@@H](O)C[C@@H](O[C@@H]7OC[C@H](O)[C@H](O[C@@H]8OC[C@@H](O)[C@H](OC(C)=O)[C@H]8O)[C@H]7O[C@@H]7O[C@@H](C)[C@H](OC(C)=O)[C@@H](OC(C)=O)[C@H]7OC(C)=O)[C@]6(C)[C@H]5CC[C@]4(C)[C@H]3[C@@H]2C)[C@@H](O)[C@H]1O[C@@H]1O[C@H](C)[C@H](O)[C@H](O)[C@H]1O` [NAMONIN A], for which the IC50 was determined as 26.6 µM in experiment [1], 9.7 µM in experiment [2] and 0.2 µM in the experiment with HT-1080.

In the case of `C=C1CO[C@@]2(O[C@H]3C[C@H]4[C@@H]5CC=C6C[C@@H](O)C[C@@H](O[C@@H]7OC[C@H](O)[C@H](O[C@@H]8OC[C@@H](OC(C)=O)[C@H](O)[C@H]8O)[C@H]7O[C@@H]7O[C@@H](C)[C@H](OC(C)=O)[C@@H](OC(C)=O)[C@H]7OC(C)=O)[C@]6(C)[C@H]5CC[C@]4(C)[C@H]3[C@@H]2C)[C@@H](O)[C@H]1O[C@@H]1O[C@H](C)[C@H](O)[C@H](O)[C@H]1O` [NAMONIN B], the figures for the 50% inhibitory concentration (IC50) (in experiment [1]; in experiment [2]; in the experiment with HT-1080) were 27.7 µM, 11.8 µM and 0.3 µM, respectively.

For `C=C1CO[C@@]2(O[C@H]3C[C@H]4[C@@H]5CC=C6C[C@@H](O)C[C@@H](O[C@@H]7OC[C@H](O)[C@H](O)[C@H]7O[C@@H]7O[C@@H](C)[C@H](O)[C@@H](O)[C@H]7O)[C@]6(C)[C@H]5CC[C@]4(C)[C@H]3[C@@H]2C)[C@@H](O)[C@H]1O[C@@H]1O[C@H](C)[C@H](O)[C@H](O)[C@H]1O` [NAMONIN C], the values for the concentration for half-maximal inhibition (IC50) (in experiment [1]; in experiment [2]; in the experiment with HT-1080) were more than 100 µM, more than 100 µM and 27.7 µM, respectively.

With `C=C1CO[C@@]2(O[C@H]3C[C@H]4[C@@H]5CC=C6C[C@@H](O)C[C@@H](O[C@@H]7OC[C@H](O)[C@H](O)[C@H]7O[C@@H]7O[C@@H](C)[C@H](OC(C)=O)[C@@H](O)[C@H]7O)[C@]6(C)[C@H]5CC[C@]4(C)[C@H]3[C@@H]2C)[C@@H](O)[C@H]1O[C@@H]1O[C@H](C)[C@H](O)[C@H](O)[C@H]1O` [NAMONIN D], the half-inhibitory concentration (IC50) in experiment [1] amounted to 97.4 µM; in experiment [2], 42.4 µM; in the experiment on HT-1080 it was 21.6 µM.

Regarding `CC(=O)O[C@H]1CO[C@@H](O[C@@H]2C[C@H](O)CC3=CC[C@H]4[C@@H]5C[C@@H]6OC(CC[C@@H](C)CO[C@@H]7O[C@H](CO)[C@@H](O)[C@H](O)[C@H]7O)=C(C)[C@@H]6[C@@]5(C)CC[C@@H]4[C@]32C)[C@H](O[C@@H]2O[C@@H](C)[C@H](O)[C@@H](O)[C@H]2O)[C@H]1O[C@@H]1OC[C@@H](O)[C@H](O)[C@H]1O` [NAMONIN E], the IC50 is more than 100 µM in experiment [1], more than 100 µM in experiment [2] and 21.8 µM in the experiment on HT-1080.
